Experimental data taken from ChEMBL document CHEMBL1138952 (Bioorg Med Chem Lett, 2006).

How the values were obtained:
[1] = molecular target: Coagulation factor X (Homo sapiens, UniProt P00742); assay: Binding affinity to human f10a
[2] = Activity in human plasma by aPTT assay; format: functional
[3] = molecular target: Prothrombin (Homo sapiens, UniProt P00734); assay: Binding affinity to thrombin
[4] = molecular target: Trypsin (Homo sapiens, UniProt P07477+P07478+P35030); assay: Binding affinity to trypsin; format: protein assay
[5] = molecular target: Vitamin K-dependent protein C (Homo sapiens, UniProt P04070); assay: Binding affinity to aPC
[6] = molecular target: Coagulation factor IX (Homo sapiens, UniProt P00740); assay: Binding affinity to f9a
[7] = molecular target: T1, Coagulation factor VII (Homo sapiens, UniProt P08709); assay: Binding affinity to f7a
T1 sequence (P08709 whole entry): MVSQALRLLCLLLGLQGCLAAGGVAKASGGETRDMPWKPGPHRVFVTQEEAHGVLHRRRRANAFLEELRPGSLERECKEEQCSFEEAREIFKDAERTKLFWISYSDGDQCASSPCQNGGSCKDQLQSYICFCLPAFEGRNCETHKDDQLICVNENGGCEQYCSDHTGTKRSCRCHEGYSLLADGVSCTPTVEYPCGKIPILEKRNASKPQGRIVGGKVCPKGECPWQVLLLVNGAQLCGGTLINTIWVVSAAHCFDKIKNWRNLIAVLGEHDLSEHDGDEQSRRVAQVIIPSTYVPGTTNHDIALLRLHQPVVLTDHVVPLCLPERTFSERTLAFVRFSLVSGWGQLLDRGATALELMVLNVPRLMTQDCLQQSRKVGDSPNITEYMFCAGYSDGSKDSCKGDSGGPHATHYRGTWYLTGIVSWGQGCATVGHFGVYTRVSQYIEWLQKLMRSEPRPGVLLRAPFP

[8] = molecular target: Plasminogen (Homo sapiens, UniProt P00747); assay: Binding affinity to plasmin
[9] = molecular target: Tissue-type plasminogen activator (Homo sapiens, UniProt P00750); assay: Binding affinity to tPA
[10] = molecular target: Urokinase-type plasminogen activator (Homo sapiens, UniProt P00749); assay: Binding affinity to urokinase
[11] = molecular target: Chymotrypsinogen B (Homo sapiens, UniProt P17538); assay: Binding affinity to chymotrypsin
[12] = molecular target: T2, Coagulation factor X (Oryctolagus cuniculus, UniProt O19045); assay: Binding affinity to rabbit f10a
T2 sequence (O19045 whole entry): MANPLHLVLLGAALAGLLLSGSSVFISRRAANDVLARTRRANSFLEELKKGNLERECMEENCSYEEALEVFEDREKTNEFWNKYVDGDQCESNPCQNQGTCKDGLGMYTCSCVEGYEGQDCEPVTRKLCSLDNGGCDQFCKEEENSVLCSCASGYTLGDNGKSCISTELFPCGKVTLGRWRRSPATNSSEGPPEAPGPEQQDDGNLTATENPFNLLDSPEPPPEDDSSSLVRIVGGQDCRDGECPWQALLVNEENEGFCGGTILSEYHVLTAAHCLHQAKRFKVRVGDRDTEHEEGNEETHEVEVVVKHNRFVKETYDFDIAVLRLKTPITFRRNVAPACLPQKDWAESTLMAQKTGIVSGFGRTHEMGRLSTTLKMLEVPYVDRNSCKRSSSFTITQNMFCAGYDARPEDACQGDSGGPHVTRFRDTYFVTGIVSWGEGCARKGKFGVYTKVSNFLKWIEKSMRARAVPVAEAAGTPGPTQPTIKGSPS

[13] = test system: Oryctolagus cuniculus; assay: Inhibition of thrombus formation in iv dosed rabbit arterio-venous shunt model; format: functional, organism-based
[14] = Protein binding in rabbit; format: ADME, Oryctolagus cuniculus; conditions: plasma, read-out: PPB (converted)
[15] = Clearance in dog at 0.5 mg/kg, iv and 0.2 mg/kg, po; format: ADME, organism-based, Canis lupus familiaris; conditions: in vivo
[16] = (§1) Volume of distribution in dog at 0.5 mg/kg, iv and 0.2 mg/kg, po; format: ADME, organism-based, Canis lupus familiaris; conditions: in vivo, read-out: Vdss
In short: (§2)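 Dogs received the compounds as TFA salts in a cassette (N-in-1) format, 0.5 mg/kg intravenously and 0.2 mg/kg orally (n = 2), and pharmacokinetic profiles were determined.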

[17] = (§3) Half life in dog at 0.5 mg/kg, iv and 0.2 mg/kg, po; format: ADME, organism-based, Canis lupus familiaris; conditions: in vivo; in short: as §2
[18] = Oral bioavailability in dog at 0.5 mg/kg, iv and 0.2 mg/kg, po; format: ADME, organism-based, Canis lupus familiaris; conditions: in vivo; in short: as §2
[19] = Apparent permeability in Caco-2 cells; format: ADME, cell-based; conditions: human
[20] = test system: Oryctolagus cuniculus; assay: Inhibition of thrombus formation in rabbit arterio-venous shunt model at 4.6 umol/kg/h, iv; format: functional, organism-based
[21] = molecular target: T3, Coagulation factor VII/tissue factor (Homo sapiens) (UniProt P08709+P13726); assay: Activity in human plasma by PT assay; format: functional, cell-free
In short: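 In vitro clotting assays (PT, aPTT) were run in human plasma.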

[22] = molecular target: T3, Coagulation factor VII/tissue factor (Homo sapiens); assay: Activity in rabbit plasma by PT assay; format: functional, cell-free; conditions: Oryctolagus cuniculus, target entry is the homologue from another species
[23] = test system: Canis familiaris; assay: as §1; format: ADME, organism-based, Canis lupus familiaris; conditions: in vivo; in short: as §2
[24] = test system: Canis familiaris; assay: as §3; format: ADME, organism-based, Canis lupus familiaris; conditions: in vivo; in short: as §2

Plasminogen, sequence (P00747 97-580 limits assumed): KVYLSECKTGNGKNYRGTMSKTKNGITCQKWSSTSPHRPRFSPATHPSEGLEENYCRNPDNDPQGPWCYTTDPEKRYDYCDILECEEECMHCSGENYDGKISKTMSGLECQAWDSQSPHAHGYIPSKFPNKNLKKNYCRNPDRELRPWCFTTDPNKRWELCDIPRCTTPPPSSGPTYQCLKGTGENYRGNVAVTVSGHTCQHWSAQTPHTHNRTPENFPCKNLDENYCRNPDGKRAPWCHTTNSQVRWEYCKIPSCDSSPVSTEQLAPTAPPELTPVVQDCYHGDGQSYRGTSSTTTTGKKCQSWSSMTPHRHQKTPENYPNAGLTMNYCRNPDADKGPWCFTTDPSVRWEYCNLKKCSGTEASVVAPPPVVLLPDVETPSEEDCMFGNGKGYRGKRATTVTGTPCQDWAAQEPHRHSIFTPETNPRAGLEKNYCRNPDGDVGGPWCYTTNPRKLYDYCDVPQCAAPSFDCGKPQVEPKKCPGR
Plasminogen, sequence (P00747 581-810 limits assumed): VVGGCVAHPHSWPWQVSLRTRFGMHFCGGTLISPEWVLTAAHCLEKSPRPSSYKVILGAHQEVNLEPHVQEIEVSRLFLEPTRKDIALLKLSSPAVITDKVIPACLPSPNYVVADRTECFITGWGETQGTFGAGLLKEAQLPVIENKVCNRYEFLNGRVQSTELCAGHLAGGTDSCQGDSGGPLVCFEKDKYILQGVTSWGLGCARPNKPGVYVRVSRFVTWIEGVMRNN
Coagulation factor X (Homo sapiens, UniProt P00742), sequence (P00742 41-179 limits assumed): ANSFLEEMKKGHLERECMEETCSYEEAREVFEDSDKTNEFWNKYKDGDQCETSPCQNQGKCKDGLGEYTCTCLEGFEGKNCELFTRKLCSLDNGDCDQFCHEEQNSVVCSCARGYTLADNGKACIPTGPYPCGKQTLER
Coagulation factor X (Homo sapiens, UniProt P00742), sequence (P00742 235-488 limits assumed): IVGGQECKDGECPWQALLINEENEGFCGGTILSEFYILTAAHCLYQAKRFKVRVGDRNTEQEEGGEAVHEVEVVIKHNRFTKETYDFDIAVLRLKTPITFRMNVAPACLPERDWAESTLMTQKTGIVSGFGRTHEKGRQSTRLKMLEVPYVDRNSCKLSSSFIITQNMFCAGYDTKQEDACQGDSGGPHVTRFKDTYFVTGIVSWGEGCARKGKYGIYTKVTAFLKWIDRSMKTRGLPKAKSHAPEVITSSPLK
Vitamin K-dependent protein C, sequence (P04070 43-197 limits assumed): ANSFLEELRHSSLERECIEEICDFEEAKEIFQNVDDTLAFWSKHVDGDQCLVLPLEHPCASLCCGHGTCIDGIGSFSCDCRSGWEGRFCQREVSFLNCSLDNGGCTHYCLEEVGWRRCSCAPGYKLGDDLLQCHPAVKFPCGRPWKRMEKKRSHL
Vitamin K-dependent protein C, sequence (P04070 212-461 limits assumed): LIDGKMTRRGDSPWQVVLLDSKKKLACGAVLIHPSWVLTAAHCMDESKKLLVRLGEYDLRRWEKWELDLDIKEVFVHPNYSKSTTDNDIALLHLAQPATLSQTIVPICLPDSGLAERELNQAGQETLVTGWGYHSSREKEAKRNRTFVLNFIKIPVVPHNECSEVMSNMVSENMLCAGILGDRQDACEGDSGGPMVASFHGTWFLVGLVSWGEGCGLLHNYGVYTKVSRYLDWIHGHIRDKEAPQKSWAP
Coagulation factor IX, sequence (P00740 47-191 limits assumed): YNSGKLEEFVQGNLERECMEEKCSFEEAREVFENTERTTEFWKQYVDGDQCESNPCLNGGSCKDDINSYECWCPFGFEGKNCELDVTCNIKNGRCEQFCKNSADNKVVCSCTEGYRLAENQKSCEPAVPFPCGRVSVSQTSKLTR
Coagulation factor IX, sequence (P00740 227-461 limits assumed): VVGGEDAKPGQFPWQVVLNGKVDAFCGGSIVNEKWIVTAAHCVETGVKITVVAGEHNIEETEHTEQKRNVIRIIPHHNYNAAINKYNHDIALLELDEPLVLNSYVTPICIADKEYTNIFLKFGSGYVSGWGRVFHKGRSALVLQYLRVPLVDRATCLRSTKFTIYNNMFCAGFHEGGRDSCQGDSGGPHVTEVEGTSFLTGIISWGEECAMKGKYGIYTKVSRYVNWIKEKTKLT
Tissue-type plasminogen activator, sequence (P00750 whole entry): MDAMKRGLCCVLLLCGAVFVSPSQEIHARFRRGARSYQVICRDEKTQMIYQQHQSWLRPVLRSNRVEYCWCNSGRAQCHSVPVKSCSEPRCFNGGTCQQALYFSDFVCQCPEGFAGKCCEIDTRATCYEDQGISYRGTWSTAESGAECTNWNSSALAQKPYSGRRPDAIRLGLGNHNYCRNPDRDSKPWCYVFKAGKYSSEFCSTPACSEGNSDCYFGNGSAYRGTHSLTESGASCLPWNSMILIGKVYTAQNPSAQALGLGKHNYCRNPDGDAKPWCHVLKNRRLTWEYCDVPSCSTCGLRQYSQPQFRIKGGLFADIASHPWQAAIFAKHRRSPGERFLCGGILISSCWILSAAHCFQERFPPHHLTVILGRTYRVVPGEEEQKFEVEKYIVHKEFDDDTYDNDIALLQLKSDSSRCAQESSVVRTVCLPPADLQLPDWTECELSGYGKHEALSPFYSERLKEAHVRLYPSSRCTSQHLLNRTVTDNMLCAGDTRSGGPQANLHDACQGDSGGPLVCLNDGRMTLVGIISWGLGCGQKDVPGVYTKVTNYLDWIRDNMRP
Chymotrypsinogen B, sequence (P17538 34-164 limits assumed, other chains not shown): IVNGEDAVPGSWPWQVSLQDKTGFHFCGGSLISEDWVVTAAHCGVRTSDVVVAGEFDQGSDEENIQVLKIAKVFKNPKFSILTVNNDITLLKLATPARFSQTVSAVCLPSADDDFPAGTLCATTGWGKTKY
Chymotrypsinogen B, sequence (P17538 167-263 limits assumed, other chains not shown): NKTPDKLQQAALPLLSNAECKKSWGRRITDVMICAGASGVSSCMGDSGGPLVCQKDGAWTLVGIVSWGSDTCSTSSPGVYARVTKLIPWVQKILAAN

## CCOC(=O)c1nn(-c2ccc(OC)cc2)c2c(=O)n(-c3ccc(-c4ccccc4CN4CCCC4)cc3)cnc12
[1]
  Ki: 3.8 nM
[2]
  2aPTT: 1.8 µM

## COc1ccc(-n2nc(C(N)=O)c3ncn(-c4ccc(-c5ccccc5CN5CCCC5)cc4)c(=O)c32)cc1 [listing 1 of 2 here]
[2]
  2aPTT: 4 µM
[3]
  Ki: 1600 nM
[4]
  Ki: > 4200 nM
[5]
  Ki: > 76000 nM
[6]
  Ki: > 41000 nM
[7]
  Ki: > 15000 nM
[8]
  Ki: > 15000 nM
[9]
  Ki: > 33000 nM
[10]
  Ki: > 13000 nM
[11]
  Ki: 7930 nM
[12]
  Ki: 1 nM
[13]
  ID50: 5.5 µmol/kg/h
[13]; Oryctolagus cuniculus
  IC50: 1200 nM
[14]
  fraction unbound: 0.23

## COc1ccc(-n2nc(C(N)=O)c3ncn(-c4ccc(-c5ccccc5CN5CCCC5)cc4)c(=O)c32)cc1.O=C(O)C(F)(F)F
[15]
  clearance: 9.17 mL/min/kg
[16]
  Vd: 3.9 L/kg
[17]
  half-life: 5.4 h
[18]
  bioavailability: 94%
[19]
  Papp: 12 ×10⁻⁶ cm/s

## COc1ccc(-n2nc(C#N)c(N)c2C(=O)Nc2ccc(-c3ccccc3S(C)(=O)=O)cc2F)cc1
[1]
  Ki: 8.4 nM

## COc1ccc(-n2nc(C#N)c3ncn(-c4ccc(-c5ccccc5CN(C)C)cc4)c(=O)c32)cc1
[1]
  Ki: 2.1 nM

## COc1ccc(-n2nc(C#N)c3nc(C)n(-c4ccc(-c5ccccc5CN(C)C)cc4)c(=O)c32)cc1
[1]
  Ki: 1.8 nM

## COc1ccc(-n2nc(Cn3ccnc3)c3nc(C)n(-c4ccc(-c5ccccc5CN5CCCC5)cc4)c(=O)c32)cc1
[1]
  Ki: 2.1 nM

## COc1ccc(-n2nc(C(N)=O)c3ncn(-c4ccc(-c5ccccc5S(N)(=O)=O)cc4)c(=O)c32)cc1
[1]
  Ki: 1.7 nM
[2]
  2aPTT: 8.7 µM

## COc1ccc(-n2nc(C(=O)O)c3ncn(-c4ccc(-c5ccccc5S(N)(=O)=O)cc4)c(=O)c32)cc1
[1]
  Ki: 38 nM

## COc1ccc(-n2nc(C(N)=O)c3ncn(-c4ccc(-c5ccccc5CN5CCCC5)cc4F)c(=O)c32)cc1 [listing 1 of 2 here]
[1]
  Ki: 0.74 nM
[2]
  2aPTT: 3.9 µM
[3]
  Ki: 1800 nM
[4]
  Ki: > 2500 nM
[5]
  Ki: > 76000 nM
[6]
  Ki: > 15000 nM
[7]
  Ki: > 15000 nM
[8]
  Ki: > 15000 nM
[9]
  Ki: > 33000 nM
[10]
  Ki: > 13000 nM
[11]
  Ki: 530 nM
[12]
  Ki: 1.2 nM
[20]
  IC50: > 1000 nM
[20]; iv
  inhibition in vivo at 4.6 µmol/kg/h: 33%
[14]
  fraction unbound: 0.15

## COc1ccc(-n2nc(C(N)=O)c3ncn(-c4ccc(-c5ccccc5CN5CCCC5)cc4F)c(=O)c32)cc1.O=C(O)C(F)(F)F
[15]
  clearance: 12.7 mL/min/kg
[16]
  Vd: 4.9 L/kg
[17]
  half-life: 5.1 h
[18]
  bioavailability: 96%
[19]
  Papp: 15 ×10⁻⁶ cm/s

## COc1ccc(-n2nc(C(F)(F)F)c3c(C)nn(-c4ccc(-c5ccccc5S(N)(=O)=O)cc4)c(=O)c32)cc1
[1]
  Ki: 2.8 nM

## COc1ccc(-n2nc(C(N)=O)c3ncn(-c4ccc(-c5ccccc5CN5CCCC5)cc4)c(=O)c32)cc1 [listing 2 of 2 here]
[21]
  2PT: 2.2 µM
[22]
  2PT: 1.8 µM

## COc1ccc(-n2nc(C#N)c3ncn(-c4ccc(-c5ccccc5S(N)(=O)=O)cc4)c(=O)c32)cc1
[1]
  Ki: 1.9 nM
[2]
  2aPTT: 5.8 µM

## COc1ccc(-n2nc(CN)c3ncn(-c4ccc(-c5ccccc5S(N)(=O)=O)cc4)c(=O)c32)cc1
[1]
  Ki: 22 nM

## COc1ccc(-n2nc(C#N)c3[nH]c(=O)n(-c4ccc(-c5ccccc5S(C)(=O)=O)cc4F)c(=O)c32)cc1
[1]
  Ki: 3 nM
[2]
  2aPTT: 197 µM

## COc1ccc(-n2nc(C(F)(F)F)cc2C(=O)Nc2ccc(-c3ccccc3S(C)(=O)=O)cc2F)cc1
[2]
  2aPTT: 104 µM

## COC(=O)c1nn(-c2ccc(OC)cc2)c2c(=O)n(-c3ccc(-c4ccccc4S(N)(=O)=O)cc3)cnc12
[1]
  Ki: 2.8 nM
[2]
  2aPTT: 7.1 µM

## COc1ccc(-n2nc(Cn3cnnn3)c3nc(C)n(-c4ccc(-c5ccccc5CN5CCCC5)cc4)c(=O)c32)cc1
[1]
  Ki: 1.4 nM

## COC(=O)c1nn(-c2ccc(OC)cc2)c2c(=O)n(-c3ccc(-c4ccccc4S(N)(=O)=O)cc3F)cnc12
[1]
  Ki: 1.8 nM

## COc1ccc(-n2nc(C#N)c3ncn(-c4ccc(-c5ccccc5CN5CCCC5)cc4)c(=O)c32)cc1
[1]
  Ki: 1.7 nM
[3]
  Ki: 1100 nM
[4]
  Ki: > 2500 nM
[5]
  Ki: 48700 nM
[6]
  Ki: > 15000 nM
[7]
  Ki: > 15000 nM
[8]
  Ki: > 15000 nM
[9]
  Ki: > 33000 nM
[10]
  Ki: > 13000 nM
[11]
  Ki: 2030 nM

## CCOC(=O)c1nn(-c2ccc(OC)cc2)c2c(=O)n(-c3ccc(-c4ccccc4CN4CCCC4)cc3F)cnc12
[1]
  Ki: 3.6 nM

## CN(C)Cc1nccn1-c1ccc(NC(=O)c2cc(C(F)(F)F)nn2-c2ccc3onc(N)c3c2)c(F)c1.Cl [RAZAXABAN HYDROCHLORIDE]
[21]
  2PT: 2.1 µM
[23]
  Vdss: 5.3 L/kg
[24]
  T1/2: 3.4 h
[14]
  fraction unbound: 0.07

## COc1ccc(-n2nc(C#N)c3ncn(-c4ccc(-c5ccccc5CN5CCCC5)cc4)c(=O)c32)cc1.O=C(O)C(F)(F)F
[15]
  clearance: 113 mL/min/kg
[16]
  Vd: 75 L/kg
[17]
  half-life: 8.3 h
[18]
  bioavailability: 77%
[19]
  Papp: 3.1 ×10⁻⁶ cm/s

## COc1ccc(-n2nc(C(N)=O)c3ncn(-c4ccc(-c5ccccc5S(N)(=O)=O)cc4F)c(=O)c32)cc1
[1]
  Ki: 1.2 nM
[2]
  2aPTT: 9.8 µM

## COc1ccc(-n2nc(Cn3ncnn3)c3nc(C)n(-c4ccc(-c5ccccc5CN5CCCC5)cc4)c(=O)c32)cc1
[1]
  Ki: 1.9 nM
[2]
  2aPTT: 20.1 µM
[21]
  2PT: 6.5 µM

## CCOC(=O)c1nn(-c2ccc(OC)cc2)c2c(=O)n(-c3ccc(-c4ccccc4CO)cc3)cnc12
[1]
  Ki: 45 nM

## COc1ccc(-n2nc(C(F)(F)F)c3c(C)nn(-c4ccc(-c5ccccc5CN5CCCC5)cc4)c(=O)c32)cc1
[1]
  Ki: 2.8 nM
[2]
  2aPTT: 53 µM
[21]
  2PT: 62 µM

## COc1ccc(-n2nc(C(N)=O)c3ncn(-c4ccc(-c5ccccc5CN5CCCC5)cc4F)c(=O)c32)cc1 [listing 2 of 2 here]
[21]
  2PT: 3.4 µM
[22]
  2PT: 1.6 µM

## COc1ccc(-n2nc(C(N)=O)c3ncn(-c4ccc(-c5ccccc5CN5CC[C@@H](O)C5)cc4)c(=O)c32)cc1
[1]
  Ki: 1.5 nM
[2]
  2aPTT: 5 µM
[21]
  2PT: 3.6 µM
